Measurements taken from ChEMBL document CHEMBL1138853, “Synthesis and antituberculosis activity of a novel series of optically active 6-nitro-2,3-dihydroimidazo[2,1-b]oxazoles” (2006).
Converted amounts (≈) assume the structure as drawn.

What was measured:
[1] = test system: Mycobacterium tuberculosis; assay: Antituberculosis activity against Mycobacterium tuberculosis H37Rv; type: functional
Summary of the method: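 Agar dilution on 7H11 plates with drug-susceptible and drug-resistant M. tuberculosis H37Rv strains grown in Middlebrook 7H9 broth. Frozen stocks (-80 °C) diluted to about 10⁶ CFU/mL and spotted with a multipoint inoculator onto drug-containing plates. Drugs dissolved in DMSO and serially diluted 2-fold in DMSO. Read-out: MIC.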

[2] = test system: Mycobacterium tuberculosis; assay: Reduction in log CFU of Mycobacterium tuberculosis Kurono infected in mouse lung at 50 mg/kg, po relative to control; type: functional
Summary of the method: (§1)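 Mice weighing 20-25 g infected intravenously via tail vein with 10⁴ CFU of M. tuberculosis Kurono. Oral dosing once daily at 0.5-50 mg/kg for 10 days (n = 2), starting the day after infection. Sacrificed on day 11; lungs homogenised and dilution-plated on 7H11 agar at 37 °C for 14 days. Mean log CFU reduction calculated against untreated controls.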

[3] = test system: Mycobacterium tuberculosis; assay: Reduction in log CFU of Mycobacterium tuberculosis Kurono infected in mouse lung at 0.5 mg/kg, po after 10 days; type: functional; summary of the method: as §1
[4] = test system: Mycobacterium tuberculosis; assay: Reduction in log CFU of Mycobacterium tuberculosis Kurono infected in mouse lung at 10 mg/kg, po after 10 days; type: functional; summary of the method: as §1
[5] = test system: Mycobacterium tuberculosis; assay: Decrease in Mycobacterium tuberculosis count in mouse pulmonary; type: functional, organism-based
Summary of the method: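 ICR male mice (20-25 g) infected intravenously via tail vein with 10⁴ CFU of M. tuberculosis Kurono. Dosed orally once daily as a 5% gum arabic suspension for 28 days (n = 6), starting the day after infection. Sacrificed on day 29; lung homogenates plated on 7H11 agar at 37 °C for 14 days. Counts compared with untreated controls.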

[6] = test system: Mycobacterium tuberculosis; assay: Reduction in log CFU of Mycobacterium tuberculosis Kurono infected in mouse lung at 5 mg/kg, po after 10 days; type: functional; summary of the method: as §1

Structure (SMILES)	MIC [1] [µg/mL]	Activity [2]	other results
CC1(COc2ccccc2)Cn2cc([N+](=O)[O-])nc2O1 (centres undefined)	0.1 (≈ 0.363 µM)	–	–
C[C@]1(COc2ccc(N3CCC(Oc4ccccc4OC(F)(F)F)CC3)cc2)Cn2cc([N+](=O)[O-])nc2O1	0.39 (≈ 0.73 µM)	3	–
C[C@@]1(COc2ccccc2)Cn2cc([N+](=O)[O-])nc2O1	3.13 (≈ 11.4 µM)	–	–
O=[N+]([O-])c1cn2c(n1)OC(COCCc1ccccc1)C2 (centres undefined)	1.56 (≈ 5.39 µM)	–	–
C[C@]1(COc2ccc(N3CCC(Oc4ccc(Cl)cc4)CC3)cc2)Cn2cc([N+](=O)[O-])nc2O1	0.05 (≈ 0.103 µM)	2.2	–
C[C@]1(COc2ccc(N3CCC(Oc4ccc(F)cc4)CC3)cc2)Cn2cc([N+](=O)[O-])nc2O1	0.39 (≈ 0.832 µM)	2.2	–
Cc1ccc(OC2CCN(c3ccc(OC[C@@]4(C)Cn5cc([N+](=O)[O-])nc5O4)cc3)CC2)cc1	0.78 (≈ 1.68 µM)	0.6	–
C[C@]1(COc2ccccc2)Cn2cc([N+](=O)[O-])nc2O1	0.05 (≈ 0.182 µM)	2	–
C[C@]1(COc2ccc(N3CC[S+]([O-])CC3)cc2)Cn2cc([N+](=O)[O-])nc2O1	6.25 (≈ 15.9 µM)	–	–
C[C@]1(COc2ccc(N3CCSCC3)cc2)Cn2cc([N+](=O)[O-])nc2O1	0.78 (≈ 2.07 µM)	0	–
C[C@]1(COc2ccc(N3CCOCC3)cc2)Cn2cc([N+](=O)[O-])nc2O1	0.78 (≈ 2.16 µM)	1.3	–
C[C@]1(COc2ccc(C(F)(F)F)cc2)Cn2cc([N+](=O)[O-])nc2O1	0.2 (≈ 0.583 µM)	>4.4	–
COc1ccc(OC2CCN(c3ccc(OC[C@@]4(C)Cn5cc([N+](=O)[O-])nc5O4)cc3)CC2)cc1	0.39 (≈ 0.812 µM)	0.1	–
C[C@]1(COc2ccc(N3CCC(Oc4ccc(OC(F)(F)F)cc4)CC3)cc2)Cn2cc([N+](=O)[O-])nc2O1 [DELAMANID]	0.006 (≈ 0.0112 µM)	>3.8	Activity [3]: 2.5; Activity [4]: >4.4; Activity [5]: Dose-dependent effect
C[C@]1(COc2ccc(OC(F)(F)F)cc2)Cn2cc([N+](=O)[O-])nc2O1	0.2 (≈ 0.557 µM)	>3.6	Activity [3]: 0.4; Activity [4]: 3
C[C@]1(COc2ccc(N3CCC(Oc4ccccc4)CC3)cc2)Cn2cc([N+](=O)[O-])nc2O1	0.39 (≈ 0.866 µM)	2.8	–
Cc1ccc(OC[C@@]2(C)Cn3cc([N+](=O)[O-])nc3O2)cc1	0.012 (≈ 0.0415 µM)	2.9	–
CO[C@H]1/C=C/O[C@@]2(C)Oc3c(C)c(O)c4c(O)c(c(/C=N/N5CCN(C)CC5)c(O)c4c3C2=O)NC(=O)/C(C)=C\C=C\[C@H](C)[C@H](O)[C@@H](C)[C@@H](O)[C@@H](C)[C@H](OC(C)=O)[C@@H]1C [RIFAMPIN]	0.1 (≈ 0.122 µM)	–	Activity [6]: 0.5
O=[N+]([O-])c1cn2c(n1)OC(COCc1ccccc1)C2 (centres undefined)	3.13 (≈ 11.4 µM)	–	–
COc1ccc(OC[C@@]2(C)Cn3cc([N+](=O)[O-])nc3O2)cc1	0.05 (≈ 0.164 µM)	0.72	–
C[C@]1(COc2ccc(Cl)cc2)Cn2cc([N+](=O)[O-])nc2O1	0.024 (≈ 0.0775 µM)	>3.1	–
O=[N+]([O-])c1cn2c(n1)OC(COC/C=C/c1ccccc1)C2 (centres undefined)	12.5 (≈ 41.5 µM)	–	–
C[C@]1(COc2ccc(N3CCC(Oc4cccc(OC(F)(F)F)c4)CC3)cc2)Cn2cc([N+](=O)[O-])nc2O1	0.024 (≈ 0.0449 µM)	>4.4	–
C[C@]1(COc2ccc(N3CCC(Oc4ccc(C(F)(F)F)cc4)CC3)cc2)Cn2cc([N+](=O)[O-])nc2O1	0.012 (≈ 0.0231 µM)	2.2	–
C[C@]1(COc2ccc(N3CCCCC3)cc2)Cn2cc([N+](=O)[O-])nc2O1	0.78 (≈ 2.18 µM)	1.9	–
